# This excerpt belongs to a sample that is enriched for hits.
# Fibroblast inh = antiproliferative effect on LL 47 fibroblasts – human, LL 47 cells, CellTiter-Glo luminescence, primary screen. viability, % at 10 µM. hit rate 1.1% among 85,000. LL 47 human lung fibroblast viability, ATP luminescence; active compounds read low. AID 719, 2007;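 active = viability at or below 50% in the single dose screen; inactive = viability above 50%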;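 also: compound exposure lasted 72 h before the ATP readout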
#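 Material: human lung fibroblast line LL 47, low passage; Evaluation: viability percentage against median untreated-cell control; Buffer or medium: 15% FBS in IMEM; Incubation: 72 h compound exposure at 37 °C after overnight plating; Dosing: 0.1% DMSO in all compound wells; Measured by: CellTiter-Glo luminescence.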
# bCat KO growth = primary screen for growth suppressors in beta-catenin knockout HCT116 cells (colon tumor, human). HCT116 beta-catenin knockout viability, CellTiter-Glo, 60 h; active compounds read low. hit rate 1.5% among 140,000. viability, % at 10 µM;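 active = viability at or under a set limit, the compound median less 4 SD, cut at about 6% in these data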
# H69AR inhibit = proliferation blockers of H69AR lung cancer cells, primary screen, cell-based, human, 86K library; H69AR lung tumor viability, ATP luminescence, 72 h; active compounds read low; viability, % at 10 µM; hit rate 6% among 85,000; AID 598, 2007;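 active = viability at or below 40%; inactive = viability above 40%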;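 also: multidrug resistant small cell line overexpressing MRP-1 efflux transporter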
# PTEN del growth = growth suppression of PTEN-null HCT116, primary screen, cell-based, CellTiter-Glo | AID 827, 2007 | viability, % at 10 µM | hit rate 1.2% among 140,000 | HCT116 PTEN-null viability, 60 h; active compounds read low;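 active = viability at or below a set limit, 4 SD under the median of all tested compounds, cut at about 3.7% in these data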;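 also: PTEN knockout HCT116 line with beta catenin targeted HCT116 as companion control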
# HUVEC prolif 384 = inhibitors of HUVEC proliferation, primary screen, cell-based, 384-well | CellTiter-Glo luminescence, 72 h; active compounds read low | viability, % at 10 µM (by protocol) | hit rate 1.1% among 86,000;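 active = viability at or below 30%; inactive = viability above 30%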
# Hits are given with their value; i = inactive; nt = no result shown.
SMILES,Fibroblast inh,bCat KO growth,H69AR inhibit,PTEN del growth,HUVEC prolif 384
CSc1nc2ccc(N3C(=O)C4CCCCC4C3=O)cc2s1 (configuration not stated),nt,i,nt,i,nt
Cn1c(=O)c2c(SCC(=O)NCC3CCCO3)nc(-c3cccs3)nc2n(C)c1=O (configuration not stated),i,nt,28.8,nt,i
CCn1nc(C)c(C2C(C#N)=C(N)OC3=C2C(=O)CC(C)(C)C3)c1C (configuration not stated),nt,i,nt,i,nt
COc1ccc2c(c1)Cc1sc(NC(=O)c3ccccc3)nc1-2,i,i,11.0,i,i
COc1ccc(N2CCN(Cc3cc(=O)oc4cc(C)c(Cl)cc34)CC2)cc1,i,i,24,i,i
COC(=O)c1ccc(Sc2nnnn2-c2ccccc2)c([N+](=O)[O-])c1,nt,6.0,nt,i,nt
CN(C)S(=O)(=O)c1ccc(C(=O)Nc2nnc(-c3ccc4c(c3)CCCC4)o2)cc1,i,i,28,i,i
Cc1nc(NCCc2ccc(S(N)(=O)=O)cc2)c2c3c(sc2n1)CCC3,nt,i,nt,i,nt
COc1cc2nc(C3CC3)n(NC(=O)c3ccc(Cl)cc3)c(=O)c2cc1OC,i,i,24.4,i,i
CCOC(=O)Cc1c(C)nc2cc(-c3ccc(C(C)(C)C)cc3)[nH]n2c1=O,i,i,37,i,i
O=C(c1ccccc1F)N(Cc1ccc2c(c1)OCO2)Cc1cc2cc3c(cc2n2nnnc12)OCO3,i,i,i,i,i
Cc1nn(-c2ccccc2)c2c1C(=O)N(c1ccccc1)C(=O)C(C)(C)C2,i,i,i,i,i
Cc1ccc(Cn2c(SCC(=O)Nc3cc(C)on3)nc3ccccc3c2=O)cc1,35.9,i,16.7,i,i
FC(F)(F)c1cccc(NC(=S)NCC2COc3ccccc3O2)c1 (configuration not stated),nt,i,nt,i,nt
CN1CCN(c2nc(-c3ccccc3)nc3c2oc2ccccc23)CC1,i,nt,i,nt,23.7
N#Cc1ccc(-c2ccco2)nc1SCC(=O)c1ccc(Cl)cc1,i,i,6.2,i,i
O=S(=O)(c1cc(Cl)ccc1Cl)N1CC2CCCN2c2ccc(C(F)(F)F)cc21 (configuration not stated),nt,i,nt,i,nt
N#Cc1c(Cl)nc(SCc2ccccc2)nc1-c1ccccc1,nt,i,nt,i,nt
O=C(N/N=C/c1ccc([N+](=O)[O-])s1)c1ccncc1,nt,2.5,nt,2.5,nt
COC(=O)c1ccc(C(=O)OC)c(NC(=O)c2ocnc2C)c1,i,nt,i,nt,i
CCCC1=C(C(=O)OCC)C(/C=C/c2ccccc2)n2ncnc2N1 (configuration not stated),43,i,19,i,i
COc1cccc(/C=N/NC(=O)c2ccc([N+](=O)[O-])cc2Cl)c1O,nt,5.6,nt,i,nt
FC(F)(F)c1ccc(N2CCN(c3ncnc4c3nnn4Cc3ccccc3)CC2)nc1,i,i,40,i,i
CSc1nc(SCC(=O)NC(c2ccccc2)c2ccccc2)c2c3c(sc2n1)CN(C)CC3,48,i,12,i,i
COc1cccc(N2CC(C(=O)Nc3nnc(SCc4cccnc4)s3)CC2=O)c1 (configuration not stated),nt,i,nt,i,nt
SMILES,Fibroblast inh,bCat KO growth,H69AR inhibit,PTEN del growth,HUVEC prolif 384
NS(=O)(=O)c1ccc(CCNc2nc(CN3CCOCC3)nc3sc4c(c23)CCC4)cc1,i,nt,16,nt,i
Cc1cc(=O)oc2ccc(OCC(=O)N3CCC(C)CC3)cc12,i,i,i,i,i
O=C(OCC#CCSc1nnc(-c2cccc3ccccc23)o1)c1cccs1,i,i,35,i,i
Cc1cccc(C)c1OCC(=O)N=Nc1c(O)[nH]c2ccc(Br)cc12,i,i,1.9,i,17.5
Clc1ccc(C(c2nnnn2C2CCCC2)N2CCN(Cc3ccncc3)CC2)cc1 (configuration not stated),nt,i,nt,i,nt
O=C(Cc1ccc(Br)cc1)OCC(=O)N1CCc2ccccc2C1,nt,i,nt,i,nt
Cc1ccc(-c2nnc(Oc3ccc(NC(=O)c4ccccc4)cc3)c3ccccc23)cc1,nt,i,nt,i,nt
CCCn1c(=N)n(CC(O)COc2cccc(C)c2)c2ccccc21 (configuration not stated),i,2.6,i,3.2,i
COc1cc(N=c2c([N+](=O)[O-])nn(-c3ccc4c(c3)OCCO4)n2O)cc(OC)c1,nt,0.8,nt,0.3,nt
O=C(Cc1ccccc1)NC(=S)Nc1ccc2oc(-c3ccccc3)nc2c1,nt,i,nt,i,nt
COc1ccc(S(=O)(=O)CCC(=O)N(C)c2ccc(OC)cc2OC)cc1,i,0.5,i,0.4,i
O=C(Nc1ccc2c(c1)OCCO2)NC1(C(F)(F)F)Oc2ccccc2O1,i,i,i,i,i
CN(C)c1cccc2c(C=C(C#N)C#N)ccc(N(C)C)c12,nt,i,nt,i,nt
CC1CCN(c2nc(Cl)nc(Nc3ccc([N+](=O)[O-])cc3)n2)CC1,nt,2.2,nt,i,nt
Cc1ccc(C2CC(c3cccs3)=NN2C(=O)c2ccc(Br)o2)cc1 (configuration not stated),i,i,i,i,i
CCOc1ccc(N(CC(=O)Nc2ccc(C)c(C)c2)S(=O)(=O)c2c(C)noc2C)cc1,i,i,i,i,i
O=C(COC(=O)c1cc(-c2cccs2)nc2ccccc12)NCc1ccco1,i,i,i,i,i
CS(=O)(=O)N(CC(=O)N1CCN(c2ccccc2)CC1)c1ccccc1Cl,i,nt,i,nt,i
CCOCC(=O)Nc1cc(C(=O)OC)cc(C(=O)OC)c1,nt,i,nt,i,nt
O=C(CC1(O)C(=O)N(C/C=C/c2ccccc2)c2ccccc21)c1ccccn1 (configuration not stated),i,i,24,i,i
COc1ccc(/C=C/c2cc(-c3ccc(C)cc3)o[n+]2C)cc1,nt,1.2,nt,1.5,nt
Cc1cccc(N2CCc3c2nc2ccc(Br)cc2c3N)c1,i,i,22,i,i
N/C(=N\S(=O)(=O)c1cccs1)c1ccccc1,i,i,i,i,i
CC(C)(C)c1ccc(CN2C3=NCCCN3c3ccccc32)cc1,i,3.9,14.6,2.9,i
O=C(OCC#CCSc1nnc(-c2ccccc2)o1)c1cccs1,i,i,i,i,i
O=c1c2cn[nH]c2[nH]c(=S)n1-c1cccc(Cl)c1,nt,i,nt,i,nt
O=C(Nc1ccc([N+](=O)[O-])cc1)c1nc[nH]c1C(=O)NC1CCCCC1,nt,2.8,nt,1.2,nt
COc1ccc2cc3cc(C(=O)NCc4ccco4)oc3nc2c1,i,i,i,i,i
O=C(NCC1CCCO1)NC1(C(F)(F)F)Oc2ccccc2O1 (configuration not stated),i,i,21,i,i

# Screening results deposited in PubChem by SRMLSC.
